From ChEMBL document CHEMBL1212820, “Novel hinge binder improves activity and pharmacokinetic properties of BRAF inhibitors” (J Med Chem, 2010)

Experiments:
[1] = biological target: T1, Serine/threonine-protein kinase B-raf (Homo sapiens, UniProt P15056, V600E); assay: Inhibition of B-Raf V600E mutant
Method in brief: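 Enzymatic IC50 determined in vitro against purified V600E BRAF.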

[2] = biological target: T1, Serine/threonine-protein kinase B-raf; assay: Inhibition of BRAF V600E mutant-mediated ERK phosphorylation in human WM266.4 cells; format: cell-based
Method in brief: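 Cellular IC50 for inhibition of phosphoERK formation.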

[3] = Growth inhibition of human WM266.4 cells expressing BRAF V600E mutant after 5 days by SRB assay; format: functional; conditions: WM 266-4, 120 h
Method in brief: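 Antiproliferative SRB assay in WM266.4 (BRAF mutant), WM1361 (NRAS mutant) and D24 (BRAF/NRAS wild-type) melanoma cells, with GI50 derived from the assay.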

T1 sequence (P15056 2-766 V600E limits assumed): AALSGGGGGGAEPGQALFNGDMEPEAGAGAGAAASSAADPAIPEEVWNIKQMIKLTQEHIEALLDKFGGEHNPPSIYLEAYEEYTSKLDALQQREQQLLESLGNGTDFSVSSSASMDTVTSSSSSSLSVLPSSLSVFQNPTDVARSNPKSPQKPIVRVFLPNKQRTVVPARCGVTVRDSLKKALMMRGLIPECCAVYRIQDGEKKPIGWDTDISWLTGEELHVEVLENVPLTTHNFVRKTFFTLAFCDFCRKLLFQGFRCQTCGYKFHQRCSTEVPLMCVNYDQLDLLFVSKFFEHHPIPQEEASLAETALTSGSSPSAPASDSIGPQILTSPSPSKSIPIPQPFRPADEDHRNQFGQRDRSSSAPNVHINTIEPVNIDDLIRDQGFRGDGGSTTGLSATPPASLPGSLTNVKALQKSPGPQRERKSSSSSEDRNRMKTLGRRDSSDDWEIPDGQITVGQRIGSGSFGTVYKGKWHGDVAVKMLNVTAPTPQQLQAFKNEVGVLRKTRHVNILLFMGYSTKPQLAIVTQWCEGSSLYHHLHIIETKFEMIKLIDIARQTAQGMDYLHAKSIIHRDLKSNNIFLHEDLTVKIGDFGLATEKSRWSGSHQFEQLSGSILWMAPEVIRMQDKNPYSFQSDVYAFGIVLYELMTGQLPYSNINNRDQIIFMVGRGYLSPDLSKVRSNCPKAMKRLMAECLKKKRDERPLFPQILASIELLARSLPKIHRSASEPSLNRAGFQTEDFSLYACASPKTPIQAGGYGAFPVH

IC50 [1]	IC50 [2]	SMILES	GI50 [3]
150 nM	7 nM	Cc1ccc(-n2nc(C(C)(C)C)cc2NC(=O)Nc2ccc(Oc3ccnc4[nH]c(=O)c(N)nc34)c3ccccc23)cc1	77 nM
40 nM	10000 nM	O=C(Nc1cccc(Oc2ccnc3[nH]c(=O)cnc23)c1)Nc1cc(C(F)(F)F)ccc1F	10000 nM
4 nM	195 nM	CSc1cc(Oc2ccnc3[nH]c(=O)cnc23)ccc1NC(=O)Nc1cc(C(F)(F)F)ccc1F	96 nM
264 nM	48 nM	CC(C)(C)c1cc(NC(=O)Nc2ccc(Oc3ccnc4ncc(=O)[nH]c34)c3ccccc23)n(-c2ccccc2)n1	73 nM
320 nM	11 nM	Cc1ccc(-n2nc(C(C)(C)C)cc2NC(=O)Nc2ccc(Oc3ccnc4[nH]c(=O)c(N)nc34)cc2F)cc1	8 nM
34 nM	3500 nM	CC(C)(C)c1cccc(C(=O)Nc2cccc(Oc3ccnc4ncc(=O)[nH]c34)c2)c1	2540 nM
640 nM	1700 nM	CC(C)(C)c1cc(NC(=O)Nc2cccc(Oc3ccnc4ncc(=O)[nH]c34)c2)n(-c2ccccc2)n1	1600 nM
940 nM	650 nM	CC(C)(C)c1cc(NC(=O)Nc2ccc(Oc3ccnc4ncc(=O)[nH]c34)cc2F)n(-c2ccccc2)n1	940 nM
17 nM	13000 nM	O=C(Nc1ccc(Oc2ccnc3[nH]c(S)nc23)cc1F)Nc1cc(C(F)(F)F)ccc1F	970 nM
2290 nM	634 nM	Cc1ccc(-n2nc(C(C)(C)C)cc2NC(=O)Nc2ccc(Oc3ccnc4ncc(=O)[nH]c34)cc2)cc1	670 nM
20 nM	3 nM	CSc1cc(Oc2ccnc3[nH]c(=O)c(C)nc23)ccc1NC(=O)Nc1cc(C(C)(C)C)nn1-c1ccccc1	4 nM
> 10000 nM	1700 nM	CN(C)c1cnc2c(Oc3ccc(NC(=O)Nc4cc(C(C)(C)C)nn4-c4ccccc4)c(F)c3)ccnc2n1	1100 nM
108 nM	3400 nM	Cc1nc2nccc(Oc3ccc(NC(=O)Nc4cc(C(F)(F)F)ccc4F)c4ccccc34)c2[nH]c1=O	8500 nM
132 nM	69 nM	Cc1ccc(-n2nc(C(C)(C)C)cc2NC(=O)Nc2cccc(Oc3ccnc4[nH]c(=O)c(C)nc34)c2)cc1	69 nM
6 nM	660 nM	O=C(Nc1ccc(Cl)c(C(F)(F)F)c1)Nc1ccc(Oc2ccnc3[nH]c(=O)cnc23)cc1F	1300 nM
59 nM	16000 nM	O=C(Nc1ccc(Cl)c(C(F)(F)F)c1)Nc1ccc(Oc2ccnc3ncc(=O)[nH]c23)cc1F	3900 nM
306 nM	37000 nM	O=C(Nc1cccc(Oc2ccnc3ncc(=O)[nH]c23)c1)c1cccc(OC(F)(F)F)c1	6800 nM
11 nM	4890 nM	O=C(Nc1ccc(Oc2ccnc3[nH]c(=O)cnc23)cc1)Nc1ccc(Cl)c(C(F)(F)F)c1	9100 nM
43 nM	229 nM	Nc1nc2nccc(Oc3ccc(NC(=O)Nc4cc(C(F)(F)F)ccc4F)c4ccccc34)c2[nH]c1=O	204 nM
2 nM	97 nM	CSc1cc(Oc2ccnc3[nH]c(=O)c(C)nc23)ccc1NC(=O)Nc1cc(C(F)(F)F)ccc1F	225 nM
21 nM	5200 nM	O=C(Nc1ccc(Oc2ccnc3[nH]c(=O)c(=O)[nH]c23)cc1)Nc1ccc(Cl)c(C(F)(F)F)c1	3190 nM
1670 nM	1700 nM	CN(C)c1nc2c(Oc3ccc(NC(=O)Nc4cc(C(C)(C)C)nn4-c4ccccc4)c(F)c3)ccnc2[nH]1	574 nM
84 nM	2070 nM	O=C(Nc1cc(C(F)(F)F)ccc1F)Nc1ccc(Oc2ccnc3ncc(=O)[nH]c23)c2ccccc12	486 nM
